Data from ChEMBL document CHEMBL1134669, “N-Succinyl-(beta-alanyl-L-leucyl-L-alanyl-L-leucyl)doxorubicin: an extracellularly tumor-activated prodrug devoid of intravenous acute toxicity” (2001).

How the values were obtained:
Mus musculus [1] = assay: Maximum survival time after heparin pretreatment to mice at 4000 IU of heparin administered intraperitoneally; type: functional
Procedure, shortened: (§1)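 Male OF-1 mice; heparin (low molecular weight, 0, 4000 or 8000 IU in 0.9% NaCl, filter-sterilized) given ip or iv 1 h before iv bolus of prodrug in 0.9% NaCl (10 µL/g body weight) at 172.4 µmol/kg. Acute toxicity scored as % of animals; survival time recorded in days. At least 3 animals per experiment.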

Mus musculus [2] = assay: Effect of heparin pretreatment on the acute toxicity when 4000 IU of heparin administered iv; Activity as % of animals; type: functional; procedure, shortened: as §1
Mus musculus [3] = assay: Effect of heparin pretreatment on the acute toxicity when 0 IU of heparin administered; Activity as % of animals; type: functional; procedure, shortened: as §1
Mus musculus [4] = assay: Maximum survival time after heparin pretreatment to mice at 4000 IU of heparin administered intravenously; type: functional; procedure, shortened: as §1
Mus musculus [5] = assay: Maximum survival time after heparin pretreatment to mice at 8000 IU of heparin administered intraperitoneally; type: functional; procedure, shortened: as §1
Mus musculus [6] = assay: Minimum survival time after heparin pretreatment to mice at 0 IU of heparin administered
Mus musculus [7] = assay: Effect of heparin pretreatment on the acute toxicity when 4000 IU of heparin administered ip; Activity as % of animals; type: functional; procedure, shortened: as §1
Mus musculus [8] = assay: Effect of heparin pretreatment on the acute toxicity when 8000 IU of heparin administered ip; type: functional; procedure, shortened: as §1

SMILES | MST (Mus musculus [1]) | Acute toxicity (Mus musculus [2]) | Acute toxicity (Mus musculus [3]) | MST (Mus musculus [4]) | MST (Mus musculus [5]) | min survival time (Mus musculus [6]) | Acute toxicity (Mus musculus [7]) | Acute toxicity (Mus musculus [8])
CC(O)C(=O)O.COc1cccc2c1C(=O)c1c(O)c3c(c(O)c1C2=O)C[C@@](O)(C(=O)CO)C[C@@H]3O[C@H]1C[C@H](NC(=O)[C@H](CC(C)C)NC(=O)[C@H](C)NC(=O)[C@H](CC(C)C)NC(=O)CCN)[C@H](O)[C@H](C)O1 | 9 days | 33% | 100% | 11 days | 11 days | 0 days | 37% | 0%
COc1cccc2c1C(=O)c1c(O)c3c(c(O)c1C2=O)C[C@@](O)(C(=O)CO)C[C@@H]3O[C@H]1C[C@H](NC(=O)[C@H](CC(C)C)NC(=O)[C@H](C)NC(=O)[C@H](CC(C)C)NC(=O)CCNC(=O)CCC(=O)[O-])[C@H](O)[C@H](C)O1.[Na+] | – | – | 0% | – | – | 9 days | – | –
